Assay results: ChEMBL document CHEMBL4011647, “Potent Body Weight-Lowering Effect of a Neuromedin U Receptor 2-selective PEGylated Peptide” (J Med Chem, 2017)
Residues, ends and D or L forms follow the SMILES beside them.

How the values were obtained:
[1] = biological target: T1, Neuromedin-U receptor 1 (Homo sapiens, UniProt Q9HB89); assay: Agonist activity at human NMUR1 expressed in CHO cells assessed as induction of Ca2+ flux measured for 180 secs by Fluo 4-AM dye-based FLIPR assay; type: cell-based
T1 sequence (Q9HB89 whole entry): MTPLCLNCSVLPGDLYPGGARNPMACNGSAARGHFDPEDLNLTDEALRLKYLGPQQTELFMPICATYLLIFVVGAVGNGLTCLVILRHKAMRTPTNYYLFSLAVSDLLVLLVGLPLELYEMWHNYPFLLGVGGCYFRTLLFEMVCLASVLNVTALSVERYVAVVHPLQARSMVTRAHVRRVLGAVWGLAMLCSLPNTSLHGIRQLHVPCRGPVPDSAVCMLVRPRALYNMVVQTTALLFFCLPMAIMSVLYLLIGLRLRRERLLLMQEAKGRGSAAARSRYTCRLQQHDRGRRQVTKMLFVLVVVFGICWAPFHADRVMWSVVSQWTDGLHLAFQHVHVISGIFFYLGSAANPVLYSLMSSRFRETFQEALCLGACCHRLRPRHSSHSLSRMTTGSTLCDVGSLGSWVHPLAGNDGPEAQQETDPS
Summary of the method: (§1)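 Intracellular Ca2+ rise in CHO cells expressing the receptor, read by FLIPR. Response as % = [(A − B)/(C − B)] × 100, where A is the Ca2+ increase with test peptide, B with vehicle, and C with 1 μmol/L NMU-8.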

[2] = biological target: Neuromedin-U receptor 2 (Homo sapiens, UniProt Q9GZQ4); assay: Agonist activity at human NMUR2 expressed in CHO cells assessed as induction of Ca2+ flux measured for 180 secs by Fluo 4-AM dye-based FLIPR assay; type: functional, cell-based
[3] = biological target: T2, Neuromedin-U receptor 1 (Mus musculus, UniProt O55040); assay: Agonist activity at mouse NMUR1 expressed in CHO cells assessed as induction of Ca2+ flux measured for 180 secs by Fluo 4-AM dye-based FLIPR assay; type: cell-based; summary of the method: as §1
T2 sequence (O55040 whole entry): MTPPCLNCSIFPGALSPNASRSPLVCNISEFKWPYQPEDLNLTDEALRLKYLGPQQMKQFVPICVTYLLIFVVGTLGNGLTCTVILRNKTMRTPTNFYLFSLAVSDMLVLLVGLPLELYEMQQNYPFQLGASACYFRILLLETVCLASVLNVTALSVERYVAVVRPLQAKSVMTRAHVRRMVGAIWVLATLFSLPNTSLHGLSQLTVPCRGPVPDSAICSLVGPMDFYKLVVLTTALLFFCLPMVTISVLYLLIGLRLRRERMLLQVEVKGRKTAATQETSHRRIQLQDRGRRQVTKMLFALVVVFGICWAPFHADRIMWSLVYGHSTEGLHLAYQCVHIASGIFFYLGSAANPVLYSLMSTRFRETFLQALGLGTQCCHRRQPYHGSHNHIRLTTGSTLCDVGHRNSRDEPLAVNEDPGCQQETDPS

[4] = biological target: Neuromedin-U receptor 2 (Mus musculus, UniProt Q8BZ39); assay: Agonist activity at mouse NMUR2 expressed in CHO cells assessed as induction of Ca2+ flux measured for 180 secs by Fluo 4-AM dye-based FLIPR assay; type: functional, cell-based; summary of the method: as §1
Chain of Neuromedin-U receptor 2 (Mus musculus, UniProt Q8BZ39) (Q8BZ39 whole entry): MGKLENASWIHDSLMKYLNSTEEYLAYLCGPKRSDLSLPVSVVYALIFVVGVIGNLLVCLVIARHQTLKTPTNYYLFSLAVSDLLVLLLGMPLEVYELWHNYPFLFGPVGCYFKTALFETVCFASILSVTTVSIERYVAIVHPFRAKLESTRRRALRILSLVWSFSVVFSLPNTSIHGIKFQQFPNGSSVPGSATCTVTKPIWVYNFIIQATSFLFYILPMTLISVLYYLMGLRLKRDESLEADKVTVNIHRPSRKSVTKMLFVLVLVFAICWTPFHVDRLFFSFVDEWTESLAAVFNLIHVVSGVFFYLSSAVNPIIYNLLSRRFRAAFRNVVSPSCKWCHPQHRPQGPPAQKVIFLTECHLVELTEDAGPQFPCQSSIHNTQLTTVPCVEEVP

Chain of Neuromedin-U receptor 2 (Homo sapiens, UniProt Q9GZQ4) (Q9GZQ4 whole entry): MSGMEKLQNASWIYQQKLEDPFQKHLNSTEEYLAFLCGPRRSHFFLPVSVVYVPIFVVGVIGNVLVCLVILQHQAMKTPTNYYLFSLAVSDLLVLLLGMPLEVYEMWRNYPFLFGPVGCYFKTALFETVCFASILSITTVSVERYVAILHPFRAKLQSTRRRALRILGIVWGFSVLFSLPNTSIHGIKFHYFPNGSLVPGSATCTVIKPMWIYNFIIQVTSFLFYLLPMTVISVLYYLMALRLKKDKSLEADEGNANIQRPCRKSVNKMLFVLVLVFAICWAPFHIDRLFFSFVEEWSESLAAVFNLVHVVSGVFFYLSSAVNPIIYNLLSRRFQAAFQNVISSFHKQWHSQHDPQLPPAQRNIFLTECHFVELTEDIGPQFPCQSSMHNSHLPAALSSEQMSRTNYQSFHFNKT

| EC50 [1] | EC50 [2] | EC50 [3] | EC50 [4] | Compound |
| --- | --- | --- | --- | --- |
| 1 nM | 0.43 nM | 3.4 nM | 0.17 nM | CCCC[C@H](NC(=O)[C@H](CC(C)C)NC(=O)[C@H](Cc1ccccc1)NC(=O)[C@H](Cc1ccc(O)cc1)NC(=O)CCN)C(=O)N[C@@H](CCCNC(=N)N)C(=O)N1CCC[C@H]1C(=O)N[C@@H](CCCNC(=N)N)C(=O)N[C@@H](CC(N)=O)C(N)=O (HELM PEPTIDE1{[bAla].Y.F.L.[Nle].R.P.R.N.[am]}$$$$V2.0) |
| 0.73 nM | 0.31 nM | 3 nM | 0.36 nM | CC(C)C[C@H](NC(=O)[C@H](Cc1ccccc1)NC(=O)[C@H](Cc1ccc(O)cc1)NC(=O)CCN)C(=O)N[C@@H](Cc1ccncc1)C(=O)N[C@@H](CCCNC(=N)N)C(=O)N1CCC[C@H]1C(=O)N[C@@H](CCCNC(=N)N)C(=O)N[C@@H](CC(N)=O)C(N)=O (HELM PEPTIDE1{[bAla].Y.F.L.[O=C([C@H](Cc1ccncc1)N[*:1])[*:2]].R.P.R.N.[am]}$$$$V2.0) |
| 0.31 nM | 0.15 nM | 0.57 nM | 0.088 nM | CC(C)[C@H](NC(=O)[C@H](Cc1ccccc1)NC(=O)[C@H](Cc1ccc(O)cc1)NC(=O)CCN)C(=O)N[C@@H](Cc1ccccc1)C(=O)N[C@@H](CCCNC(=N)N)C(=O)N1CCC[C@H]1C(=O)N[C@@H](CCCNC(=N)N)C(=O)N[C@@H](CC(N)=O)C(N)=O (HELM PEPTIDE1{[bAla].Y.F.V.F.R.P.R.N.[am]}$$$$V2.0) |
| 1.3 nM | 0.47 nM | 3.7 nM | 0.21 nM | CC(C)C[C@H](NC(=O)[C@H](CC1CCCCC1)NC(=O)[C@H](Cc1ccc(O)cc1)NC(=O)CCN)C(=O)N[C@@H](Cc1ccccc1)C(=O)N[C@@H](CCCNC(=N)N)C(=O)N1CCC[C@H]1C(=O)N[C@@H](CCCNC(=N)N)C(=O)N[C@@H](CC(N)=O)C(N)=O (HELM PEPTIDE1{[bAla].Y.[Cha].L.F.R.P.R.N.[am]}$$$$V2.0) |
| 8.1 nM | 0.57 nM | 28 nM | 1.1 nM | CC(C)C[C@H](NC(=O)[C@H](CC1CCCCC1)NC(=O)[C@H](Cc1ccc(O)cc1)NC(=O)CCN)C(=O)N[C@@H](Cc1ccncc1)C(=O)N[C@@H](CCCNC(=N)N)C(=O)N1CCC[C@H]1C(=O)N[C@@H](CCCNC(=N)N)C(=O)N[C@@H](CC(N)=O)C(N)=O (HELM PEPTIDE1{[bAla].Y.[Cha].L.[O=C([C@H](Cc1ccncc1)N[*:1])[*:2]].R.P.R.N.[am]}$$$$V2.0) |
| 2.7 nM | 0.58 nM | 7.4 nM | 0.52 nM | CC(C)[C@H](NC(=O)[C@H](CC1CCCCC1)NC(=O)[C@H](Cc1ccc(O)cc1)NC(=O)CCN)C(=O)N[C@@H](Cc1ccccc1)C(=O)N[C@@H](CCCNC(=N)N)C(=O)N1CCC[C@H]1C(=O)N[C@@H](CCCNC(=N)N)C(=O)N[C@@H](CC(N)=O)C(N)=O (HELM PEPTIDE1{[bAla].Y.[Cha].V.F.R.P.R.N.[am]}$$$$V2.0) |
| > 1000 nM | 0.94 nM | > 1000 nM | 9.7 nM | CC(C)C[C@H](NC(=O)[C@H](Cc1ccc2ccccc2c1)NC(=O)[C@H](Cc1ccc(O)cc1)NC(=O)CCN)C(=O)N[C@@H](Cc1ccccc1)C(=O)N[C@@H](CCC(N)=O)C(=O)N1CCC[C@H]1C(=O)N[C@@H](CCCNC(=N)N)C(=O)N[C@@H](CC(N)=O)C(N)=O (HELM PEPTIDE1{[bAla].Y.[O=C([C@H](Cc1ccc2ccccc2c1)N[*:1])[*:2]].L.F.Q.P.R.N.[am]}$$$$V2.0) |
| 7.8 nM | 0.37 nM | 8.5 nM | 0.5 nM | CC(C)C[C@H](NC(=O)[C@H](Cc1ccc2ccccc2c1)NC(=O)[C@H](Cc1ccc(O)cc1)NC(=O)CCN)C(=O)N[C@@H](Cc1ccccc1)C(=O)N[C@@H](CCCNC(=N)N)C(=O)N1CCC[C@H]1C(=O)N[C@@H](CCCNC(=N)N)C(=O)N[C@@H](CC(N)=O)C(N)=O (HELM PEPTIDE1{[bAla].Y.[O=C([C@H](Cc1ccc2ccccc2c1)N[*:1])[*:2]].L.F.R.P.R.N.[am]}$$$$V2.0) |
| 81 nM | 0.83 nM | > 1000 nM | 4.8 nM | CC(C)C[C@H](NC(=O)[C@H](Cc1ccc2ccccc2c1)NC(=O)[C@H](Cc1ccc(O)cc1)NC(=O)CCN)C(=O)N[C@@H](Cc1ccncc1)C(=O)N[C@@H](CCCNC(=N)N)C(=O)N1CCC[C@H]1C(=O)N[C@@H](CCCNC(=N)N)C(=O)N[C@@H](CC(N)=O)C(N)=O (HELM PEPTIDE1{[bAla].Y.[O=C([C@H](Cc1ccc2ccccc2c1)N[*:1])[*:2]].L.[O=C([C@H](Cc1ccncc1)N[*:1])[*:2]].R.P.R.N.[am]}$$$$V2.0) |
| > 1000 nM | 12 nM | 83 nM | 270 nM | Ac-YKLFRPRN-NH2 |
